Measurements taken from ChEMBL document CHEMBL1132751, “Structure-activity relationships of trans-3,5-disubstituted pyrrolidinylthio-1beta-methylcarbapenems. Part 1: J-111,347 and related compounds” (2000).
In brackets after ≈: the same amount, converted by molar mass.

Legend:
Format in all cases: functional
Escherichia coli = test: In vitro antibacterial activity was determined against Escherichia coli NIHJ JC2.
Pseudomonas aeruginosa [1] = test: In vitro antibacterial activity was determined against Pseudomonas aeruginosa AK109.
Pseudomonas aeruginosa [2] = test: In vitro antibacterial activity was determined against ceftazidime- resistant Pseudomonas aeruginosa AKR17.
Procedure, shortened: (§1)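 Minimum inhibitory concentration determined by agar dilution. The S. aureus pMS520/Smith and S. epidermidis MB5181 strains are methicillin-resistant isolates.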

Staphylococcus aureus [3] = test: In vitro antibacterial activity was determined against Staphylococcus aureus 209P NIHJ JCI.
Staphylococcus aureus [4] = test: In vitro antibacterial activity was determined against methicillin-resistant Staphylococcus aureus pMS520/Smith.; procedure, shortened: as §1
[5] = test system: Staphylococcus epidermidis; test: In vitro antibacterial activity was determined against methicillin-resistant Staphylococcus epidermidis MB5181.; procedure, shortened: as §1
Staphylococcus aureus [6] = test: TIn vitro antibacterial activity against methicillin-resistant Staphylococcus aureus pMS520/Smith.; procedure, shortened: as §1

Row | Structure (SMILES) | MIC (Escherichia coli) [µg/mL] | MIC (Pseudomonas aeruginosa [1]) [µg/mL] | MIC (Pseudomonas aeruginosa [2]) [µg/mL] | MIC (Staphylococcus aureus [3]) [µg/mL] | MIC (Staphylococcus aureus [4]) [µg/mL] | MIC [5] [µg/mL] | MIC (Staphylococcus aureus [6]) [µg/mL]
1 | C[C@@H](O)[C@H]1C(=O)N2C(C(=O)O)=C(S[C@@H]3CN[C@H](CNc4ccccc4)C3)[C@H](C)[C@H]12 | 0.05 (≈ 0.12 µM) | 12.5 (≈ 29.9 µM) | 25 (≈ 59.9 µM) | < 0.006 | 12.5 (≈ 29.9 µM) | 6.25 (≈ 15 µM) | –
2 | C[C@@H](O)[C@H]1C(=O)N2C(C(=O)O)=C(S[C@@H]3CN[C@H](COc4ccc(CN)cc4)C3)[C@H](C)[C@H]12 | 0.025 (≈ 0.0559 µM) | 1.56 (≈ 3.49 µM) | 12.5 (≈ 27.9 µM) | < 0.006 | 3.13 (≈ 6.99 µM) | 6.25 (≈ 14 µM) | –
3 | C[C@@H](O)[C@H]1C(=O)N2C(C(=O)O)=C(S[C@@H]3CN[C@H](CCc4ccccc4)C3)[C@H](C)[C@H]12 | 0.05 (≈ 0.12 µM) | 25 (≈ 60 µM) | > 50 | < 0.006 | 6.25 (≈ 15 µM) | 3.13 (≈ 7.51 µM) | –
4 | C[C@@H](O)[C@H]1C(=O)N2C(C(=O)O)=C(S[C@@H]3CN[C@@H](CSc4ccc(CN)cc4)C3)[C@H](C)[C@H]12 | 0.05 (≈ 0.108 µM) | 1.56 (≈ 3.36 µM) | 12.5 (≈ 27 µM) | < 0.006 | 3.13 (≈ 6.75 µM) | 3.13 (≈ 6.75 µM) | –
5 | C[C@@H](O)[C@H]1C(=O)N2C(C(=O)O)=C(S[C@@H]3CN[C@@H](c4ccc(CN)cc4)C3)[C@H](C)[C@H]12 | 0.025 (≈ 0.0599 µM) | 0.39 (≈ 0.934 µM) | 3.13 (≈ 7.5 µM) | < 0.006 | 0.78 (≈ 1.87 µM) | 1.56 (≈ 3.74 µM) | –
6 | C[C@@H](O)[C@H]1C(=O)N2C(C(=O)O)=C(S[C@@H]3CN[C@H](COc4ccccc4)C3)[C@H](C)[C@H]12 | 0.39 (≈ 0.932 µM) | 25 (≈ 59.7 µM) | > 50 | 0.012 (≈ 0.0287 µM) | 25 (≈ 59.7 µM) | 25 (≈ 59.7 µM) | –
7 | C[C@@H](O)[C@H]1C(=O)N2C(C(=O)O)=C(S[C@@H]3CN[C@H](CSc4ccc(CN)cc4)C3)[C@H](C)[C@H]12 | 0.025 (≈ 0.0539 µM) | 0.78 (≈ 1.68 µM) | 3.13 (≈ 6.75 µM) | < 0.006 | 1.56 (≈ 3.36 µM) | 3.13 (≈ 6.75 µM) | –
8 | C[C@@H](O)[C@H]1C(=O)N2C(C(=O)O)=C(S[C@@H]3CN[C@@H](Cc4ccc(CN)cc4)C3)[C@H](C)[C@H]12 | 0.39 (≈ 0.904 µM) | 25 (≈ 57.9 µM) | > 100 | 0.05 (≈ 0.116 µM) | 12.5 (≈ 29 µM) | 12.5 (≈ 29 µM) | –
9 | C[C@@H](O)[C@H]1C(=O)N2C(C(=O)O)=C(S[C@@H]3CN[C@H](Cc4ccc(CN)cc4)C3)[C@H](C)[C@H]12 | 0.025 (≈ 0.0579 µM) | 0.39 (≈ 0.904 µM) | 6.25 (≈ 14.5 µM) | < 0.006 | 3.13 (≈ 7.25 µM) | 3.13 (≈ 7.25 µM) | –
10 | C[C@@H](O)[C@H]1C(=O)N2C(C(=O)O)=C(S[C@@H]3CN[C@H](Cc4ccccc4)C3)[C@H](C)[C@H]12 | 0.1 (≈ 0.248 µM) | 25 (≈ 62.1 µM) | > 50 | < 0.006 | 6.25 (≈ 15.5 µM) | 3.13 (≈ 7.78 µM) | –
11 | C[C@@H](O)[C@H]1C(=O)N2C(C(=O)O)=C(S[C@@H]3CN[C@H](CSc4ccccc4)C3)[C@H](C)[C@H]12 | 0.1 (≈ 0.23 µM) | 50 (≈ 115 µM) | 50 (≈ 115 µM) | < 0.006 | 6.25 (≈ 14.4 µM) | 3.13 (≈ 7.2 µM) | –
12 | C[C@@H](O)[C@H]1C(=O)N2C(C(=O)O)=C(S[C@@H]3CN[C@H](CCc4ccc(CN)cc4)C3)[C@H](C)[C@H]12 | 0.025 (≈ 0.0561 µM) | 0.78 (≈ 1.75 µM) | 6.25 (≈ 14 µM) | < 0.006 | 3.13 (≈ 7.02 µM) | 25 (≈ 56.1 µM) | –
13 | C[C@@H](O)[C@H]1C(=O)N2C(C(=O)O)=C(S[C@@H]3CN[C@H](c4ccc(CN)cc4)C3)[C@H](C)[C@H]12 | 0.025 (≈ 0.0599 µM) | 0.78 (≈ 1.87 µM) | 6.25 (≈ 15 µM) | < 0.006 | – | 3.13 (≈ 7.5 µM) | 1.56 (≈ 3.74 µM)
14 | C[C@@H](O)[C@H]1C(=O)N2C(C(=O)O)=C(S[C@@H]3CN[C@H](CNc4ccc(CN)cc4)C3)[C@H](C)[C@H]12 | 0.025 (≈ 0.056 µM) | 1.56 (≈ 3.49 µM) | 12.5 (≈ 28 µM) | < 0.006 | 3.13 (≈ 7.01 µM) | 6.25 (≈ 14 µM) | –
15 | C[C@@H](O)[C@H]1C(=O)N2C(C(=O)O)=C(SCCNC=N)C[C@H]12.O | 0.01 | 1.56 | 3.13 | < 0.006 | 50 | 50 | –
16 | CN[C@H](CC(C)C)C(=O)N[C@H]1C(=O)N[C@@H](CC(N)=O)C(=O)N[C@H]2C(=O)N[C@H]3C(=O)N[C@H](C(=O)N[C@H](C(=O)O)c4cc(O)cc(O)c4-c4cc3ccc4O)[C@H](O)c3ccc(c(Cl)c3)Oc3cc2cc(c3O[C@@H]2O[C@H](CO)[C@@H](O)[C@H](O)[C@H]2O[C@H]2C[C@](C)(N)[C@H](O)[C@H](C)O2)Oc2ccc(cc2Cl)[C@H]1O [VANCOMYCIN] | > 100 | > 100 | > 100 | – | 0.78 (≈ 0.538 µM) | – | –
